Measurements reported in ChEMBL document CHEMBL2407056, “3-(Oxazolo[4,5-b]pyridin-2-yl)anilides as a novel class of potent inhibitors for the kinetoplastid Trypanosoma brucei, the causative agent for human African trypanosomiasis” (Eur J Med Chem, 2013).
Values after ≈ are worked out from the molar mass of the structure shown.

Legend:
[1] = tested on: Trypanosoma brucei brucei; assay: Antitrypanosomal activity against Trypanosoma brucei brucei 427 bloodstream form after 48 hrs by Alamar blue assay; format: functional, organism-based; conditions: Trypanosoma brucei, 427, 48 h
Summary of the method: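 Bloodstream parasites in 384-well plates, 24 h preincubation at 37 °C/5% CO2. DMSO dilutions diluted 1:21 in DMEM and added to give final 41.67 to 0.0004 µM; 48 h incubation. 70% Alamar Blue in HMI-9 + 10% FCS added, 2 h at 37 °C then 22 h at room temperature; read at ex 535/em 590 nm.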

[2] = Selectivity index, ratio of IC50 for HEK293 cells to IC50 for Trypanosoma brucei brucei 427 bloodstream form; format: toxicity, cell-based; conditions: human, read-out: Ratio IC50
Summary of the method: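 HEK293 cells (55 µL of 72,727 cells/mL in DMEM + 10% FCS) in 384-well plates, 24 h at 37 °C/5% CO2. Drug diluted 1:21 from DMSO, final 83.34 to 0.0004 µM, 48 h. […] SI relative to T. b. brucei.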

[3] = Partition coefficient, log D of the compound at pH 7.4 by HPLC analysis; format: physicochemical; conditions: octanol/water
Summary of the method: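 Chromatographic gradient HPLC: mobile phase 50 mM ammonium acetate pH 7.4 (or ammonium formate pH 3.0) with an acetonitrile gradient of 0–100% over 10 min; UV detection at 220 and 254 nm.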

[4] = Kinetic solubility of the compound in phosphate buffer at pH 2 by nephelometry; format: physicochemical; conditions: read-out: Kinetic_solubility
[5] = Intrinsic clearance in human liver microsomes at 1 uM after 60 mins by LC-MS analysis; format: ADME, Microsome; conditions: read-out: CLH
Summary of the method: (§1)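 Compound at 1 µM final (1 in 500 dilution of stock) incubated at 37 °C with human liver microsomes in 0.1 M phosphate buffer pH 7.4, 0.4 mg/mL protein. First-order depletion rate from exponential decay fit used to derive in vitro CLint and half-life; predicted hepatic extraction ratio from scaled CLint with liver blood flow 20.7 mL/min/kg.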

[6] = Kinetic solubility of the compound in phosphate buffer at pH 6.5 by nephelometry; format: physicochemical; conditions: read-out: Kinetic_solubility
Summary of the method: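 DMSO stocks spiked into pH 6.5 phosphate buffer or 0.01 M HCl (about pH 2.0), final DMSO 1% (v/v). Solubility range determined by nephelometry.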

[7] = Half life in human liver microsomes at 1 uM by LC-MS analysis; format: ADME, Microsome; summary of the method: as §1
Leishmania donovani [8] = assay: Antimicrobial activity against Leishmania donovani MHOM/ET/67/L82 amastigote form after 70 hrs by Alamar blue assay; format: functional, organism-based; conditions: MHOM/ET/67/L82, 70 h
Summary of the method: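 Axenic amastigotes grown at 37 °C in SM medium pH 5.4 with 10% heat-inactivated FBS, 5% CO2; 10⁵ parasites per well exposed to eleven 3-fold dilutions (100 to 0.002 µg/mL) for 70 h. Alamar Blue (resazurin) added for 2–4 h, fluorescence read at ex 536/em 588 nm. IC50 by linear regression from sigmoidal curves; miltefosine control.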

Leishmania donovani [9] = assay: Antimicrobial activity against Leishmania donovani amastigote form infected in mouse peritoneal macrophage after 96 hrs by Giemsa staining method; format: functional, organism-based
Summary of the method: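 Mouse peritoneal macrophages (4×10⁴/well, RPMI 1640 + 10% heat-inactivated FBS) infected after 24 h with 1.2×10⁵ axenic amastigotes; free parasites removed at 4 h, drug dilutions added next day. After 96 h, methanol fixation and 10% Giemsa staining; infected and non-infected macrophages counted, % reduction in parasite burden vs controls, IC50 by linear regression; miltefosine control.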

L6 = assay: Cytotoxicity against rat L6 cells after 70 hrs by Alamar blue assay; format: cell-based; conditions: L6, 70 h
Summary of the method: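 4000 L-6 cells per well in RPMI 1640 with L-glutamine and 10% FBS. Eleven 3-fold dilutions from 100 to 0.002 µg/mL for 70 h; Alamar Blue 2 h, fluorescence at ex 536/em 588 nm. IC50 by linear regression from sigmoidal curves; podophyllotoxin control.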

Trypanosoma cruzi = assay: Antitrypanosomal activity against Trypanosoma cruzi Tulahuen C2C4 amastigotes infected in rat L6 cells after 96 hrs by beta-galactosidase reporter gene assay; format: functional, organism-based; conditions: Tulahuen C2C4, L6, 96 h
Summary of the method: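 L-6 cells (2000/well, RPMI 1640 + 10% FBS, 2 mM L-glutamine) infected after 24 h with 5000 LacZ-expressing trypomastigotes. At 48 h the medium was replaced with eleven 3-fold drug dilutions (100 to 0.002 µg/mL). After 96 h, CPRG/Nonidet substrate added, colour read at 540 nm after 2–6 h. IC50 by linear regression from sigmoidal curves; benznidazole control.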

Plasmodium falciparum = assay: Antimicrobial activity against Plasmodium falciparum NF54 infected in human RBC after 48 hrs by [3H]hypoxanthine incorporation assay; format: functional, organism-based
Summary of the method: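 Erythrocytic stage, drug-sensitive strain, in hypoxanthine-free RPMI 1640 with HEPES, NaHCO3, neomycin, Albumax, human A+ red cells at 2.5% haematocrit, 0.3% parasitaemia. Eleven 3-fold dilutions from 100 to 0.002 µg/mL; 37 °C, 4% CO2/3% O2/93% N2. ³H-hypoxanthine added at 48 h, further 24 h, then harvested and scintillation-counted. IC50 by linear regression; chloroquine control.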

[10] = tested on: Trypanosoma brucei rhodesiense; assay: Antitrypanosomal activity against Trypanosoma brucei rhodesiense STIB 900 bloodstream form after 70 hrs by Alamar blue assay; format: functional, organism-based; conditions: STIB 900, 70 h
Summary of the method: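 Bloodstream forms (4×10³/well) in MEM with 25 mM HEPES, extra glucose, non-essential amino acids, 0.2 mM 2-mercaptoethanol, 1 mM pyruvate and 15% heat-inactivated horse serum. Eleven 3-fold dilutions from 100 to 0.002 µg/mL, 70 h at 37 °C/5% CO2; Alamar Blue 2 h, fluorescence at ex 536/em 588 nm; IC50 by linear regression; melarsoprol control. SI relative to L6 cells.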

Structure (SMILES)	IC50 [1] [nM]	selectivity ratio [2]	further results
COc1ccc(-c2nc3ncccc3o2)cc1NC(=O)c1ccco1	1100	74	
O=C(Nc1cc(-c2nc3ncccc3o2)ccc1Cl)c1ccco1	> 10000		
O=C(Nc1cccc(-c2nc3ncccc3o2)c1)c1ccco1	340	> 245	
Cc1ccc(-c2nc3ncccc3o2)cc1NC(=O)c1ccco1	6200	13	
Cc1ccc(NC(=O)c2ccco2)cc1-c1nc2ncccc2o1	940	> 88	
Cc1ccc(NC(=O)c2occc2C)cc1-c1nc2ncccc2o1	570	145	logD [3]: 3.3; solubility kinetic [4]: 1.6 µg/mL (≈ 4.8 µM); microsomal CLint at 1 µM [5]: 228 µL/min/mg; solubility kinetic [6]: < 1.6 µg/mL; half-life at 1 µM [7]: 8 min
Cc1ccc(NC(=O)c2cnco2)cc1-c1nc2ncccc2o1	> 10000		
Cc1ccc(NC(=O)c2ccoc2)cc1-c1nc2ncccc2o1	310	103	logD [3]: 2.7; solubility kinetic [4]: 12.5 µg/mL (≈ 39.1 µM); microsomal CLint at 1 µM [5]: 176 µL/min/mg; solubility kinetic [6]: 6.3 µg/mL (≈ 19.7 µM); half-life at 1 µM [7]: 10 min
Cc1ccc(NC(=O)c2cscn2)cc1-c1nc2ncccc2o1	2600	32	
O=C(Nc1ccc(F)c(-c2nc3ncccc3o2)c1)c1ccco1	290	290	
Cc1ccoc1C(=O)Nc1ccc(F)c(-c2nc3ncccc3o2)c1	100	840	logD [3]: 2.9; solubility kinetic [4]: 1.6 µg/mL (≈ 4.74 µM); microsomal CLint at 1 µM [5]: 202 µL/min/mg; solubility kinetic [6]: 1.6 µg/mL (≈ 4.74 µM); half-life at 1 µM [7]: 9 min
O=C(Nc1ccc(F)c(-c2nc3ncccc3o2)c1)c1cnco1	2000	43	logD [3]: 1.7; solubility kinetic [4]: 6.3 µg/mL (≈ 19.4 µM); microsomal CLint at 1 µM [5]: 14 µL/min/mg; solubility kinetic [6]: 6.3 µg/mL (≈ 19.4 µM); half-life at 1 µM [7]: 124 min
O=C(Nc1ccc(F)c(-c2nc3ncccc3o2)c1)c1ccoc1	120	680	logD [3]: 2.4; solubility kinetic [4]: 12.5 µg/mL (≈ 38.7 µM); microsomal CLint at 1 µM [5]: 154 µL/min/mg; solubility kinetic [6]: 6.3 µg/mL (≈ 19.5 µM); half-life at 1 µM [7]: 11 min
O=C(Nc1ccc(F)c(-c2nc3ncccc3o2)c1)c1cscn1	760	110	logD [3]: 2.3; solubility kinetic [4]: 3.1 µg/mL (≈ 9.11 µM); microsomal CLint at 1 µM [5]: 48 µL/min/mg; solubility kinetic [6]: 3.1 µg/mL (≈ 9.11 µM); half-life at 1 µM [7]: 36 min
O=C(Nc1cccc(-c2nc3ncc(-c4ccccc4)cc3o2)c1)c1ccco1	120	84	
COc1ccc(-c2cnc3nc(-c4cccc(NC(=O)c5ccco5)c4)oc3c2)cc1	630	130	
O=C(Nc1cccc(-c2nc3ncc(-c4ccc(Cl)cc4)cc3o2)c1)c1ccco1	550	150	
O=C(Nc1cccc(-c2nc3ncccc3[nH]2)c1)c1ccco1	780	54	
O=C(Nc1cccc(-c2nc3ncccc3[nH]2)c1)c1ccoc1	1000	39	
O=C(Nc1ccc(Cl)c(-c2nc3ccccc3o2)c1)c1ccco1	> 10000		
CN(C(=O)c1ccoc1)c1ccc(Cl)c(-c2nc3ncccc3o2)c1	> 10000		
CN(C(=O)c1ccccc1)c1ccc(Cl)c(-c2nc3ncccc3o2)c1	> 10000		
O=C(Nc1ccc(Cl)c(-c2nc3ncccc3o2)c1)c1c[nH]cn1	> 10000		
O=C(Nc1ccc(Cl)c(-c2nc3ncccc3o2)c1)c1cc2ccccc2o1	> 10000		
O=C(Nc1ccc(Cl)c(-c2nc3ncccc3o2)c1)c1ccccc1	1500	54	IC50 (Leishmania donovani [8]): 6.1 µM; IC50 (Leishmania donovani [9]): 37 µM; IC50 (L6): 51 µM; IC50 (Trypanosoma cruzi): 2900 nM; IC50 (Plasmodium falciparum): 6.9 µM; IC50 [10]: 4200 nM
COc1ccccc1C(=O)Nc1ccc(Cl)c(-c2nc3ncccc3o2)c1	> 10000		

Structure (SMILES)	IC50 [1] [nM]	selectivity ratio [2]	further results
COc1cccc(C(=O)Nc2ccc(Cl)c(-c3nc4ncccc4o3)c2)c1	> 10000		
O=C(Nc1ccc(Cl)c(-c2nc3ncccc3o2)c1)c1ccccn1	5700	15	
O=C(Nc1ccc(Cl)c(-c2nc3ncccc3o2)c1)c1ccncc1	3400		
O=C(Nc1ccc(Cl)c(-c2nc3ncccc3o2)c1)c1cccnc1	> 10000		
COCC(=O)Nc1ccc(Cl)c(-c2nc3ncccc3o2)c1	> 10000		
Cc1ccoc1C(=O)Nc1cccc(-c2nc3ncccc3o2)c1	170	115	logD [3]: 2.9; solubility kinetic [4]: 6.3 µg/mL (≈ 19.7 µM); microsomal CLint at 1 µM [5]: 181 µL/min/mg; solubility kinetic [6]: 3.1 µg/mL (≈ 9.71 µM); half-life at 1 µM [7]: 10 min
O=C(Nc1cccc(-c2nc3ncccc3o2)c1)c1cnco1	2900	29	
O=C(Nc1cccc(-c2nc3ncccc3o2)c1)c1ccoc1	600	89	
O=C(Nc1cccc(-c2nc3ncccc3o2)c1)c1cscn1	1300	63	
Cc1c(NC(=O)c2ccco2)cccc1-c1nc2ncccc2o1	> 10000		
O=C(Nc1cccc(-c2nc3ncccc3o2)c1F)c1ccco1	> 10000		
O=C(Nc1cccc(-c2nc3ncccc3o2)c1Cl)c1ccco1	> 10000		
O=C(Nc1cc(-c2nc3ncccc3o2)ccn1)c1ccco1	> 10000		
O=C(Nc1cc(-c2nc3ncccc3o2)ccc1F)c1ccco1	6300	13	
O=C(Nc1cncc(-c2nc3ncccc3o2)c1)c1ccco1	> 10000		
O=C(Nc1cc(F)cc(-c2nc3ncccc3o2)c1)c1ccco1	> 10000		
Cc1ccoc1C(=O)Nc1ccc(Cl)c(-c2nc3ncccc3o2)c1	650	> 130	
O=C(Nc1ccc(Cl)c(-c2nc3ncccc3o2)c1)c1ccno1	3200		
O=C(Nc1ccc(Cl)c(-c2nc3ncccc3o2)c1)c1cnco1	1500	> 45	
O=C(Nc1ccc(Cl)c(-c2nc3ncccc3o2)c1)c1cscn1	1800	39	IC50 (Leishmania donovani [8]): 4.8 µM; IC50 (Leishmania donovani [9]): > 84 µM; IC50 (L6): 235 µM; IC50 (Trypanosoma cruzi): 2300 nM; IC50 (Plasmodium falciparum): 7.7 µM; IC50 [10]: 1100 nM
O=C(Nc1ccc(Cl)c(-c2nc3ncccc3o2)c1)c1cc[nH]n1	> 10000		
O=C(Cn1ccnc1[N+](=O)[O-])NCc1ccccc1 [BENZNIDAZOLE]			EC50 (Trypanosoma cruzi): 1460 nM
CCN(CC)CCCC(C)Nc1ccnc2cc(Cl)ccc12 (stereo unspecified) [CHLOROQUINE]			EC50 (Plasmodium falciparum): 6 nM
CCCCCCCCCCCCCCCCOP(=O)([O-])OCC[N+](C)(C)C [MILTEFOSINE]			EC50 (Leishmania donovani [8]): 490 nM; EC50 (Leishmania donovani [9]): 1670 nM
COc1cc([C@@H]2c3cc4c(cc3[C@H](O)[C@H]3COC(=O)[C@H]23)OCO4)cc(OC)c1OC [PODOFILOX]			EC50 (L6): 17 nM
